Screening results from PubChem.
Compounds with a hit are over-represented: about 2.3% of the library has one in this group of screens.
PRMT1 inh: inhibitors of human PRMT1; Q99873; recombinant PRMT1, activity-based probe fluorescence polarization; inhibition, % at 2.79 µM; 1.3% of 370,000 active;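 active means inhibition above about 21% made by adding two undisclosed values, limit read from the data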
Target sequence (Q99873 whole entry, looked up): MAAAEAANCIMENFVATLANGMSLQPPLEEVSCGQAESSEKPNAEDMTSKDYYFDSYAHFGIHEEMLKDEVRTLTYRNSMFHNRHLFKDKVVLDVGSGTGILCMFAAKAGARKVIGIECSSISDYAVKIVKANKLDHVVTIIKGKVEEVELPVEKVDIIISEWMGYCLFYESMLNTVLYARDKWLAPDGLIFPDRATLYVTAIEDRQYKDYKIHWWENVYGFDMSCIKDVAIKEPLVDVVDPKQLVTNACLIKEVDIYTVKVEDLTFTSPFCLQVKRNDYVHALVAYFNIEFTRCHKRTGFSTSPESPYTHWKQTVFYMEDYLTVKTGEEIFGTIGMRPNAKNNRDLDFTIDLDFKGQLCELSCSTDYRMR
Fam108B inh: Fam108B inhibition, counter-screen for RBBP9 inhibitors. recombinant Fam108B, FP-Rh probe fluorescence polarization. inhibition, % at 9.51 µM. 0.33% of 300,000 active. AID 1947;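 active means inhibition above the screen mean inhibition plus 3 SD, computed separately per campaign, cut at about 18% in these data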;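 further: inhibitors lower polarization as less probe binds the enzyme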
RBBP9 inhibitor: blocks human serine hydrolase RBBP9. AID 1515. recombinant RBBP9, FP-Rh probe fluorescence polarization. inhibition, % at 7.94 µM. 0.2% of 220,000 active;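 active means inhibition above the campaign mean of all tested compounds plus 3 SD, cut at about 14% in these data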
Target sequence (O75884 whole entry, looked up): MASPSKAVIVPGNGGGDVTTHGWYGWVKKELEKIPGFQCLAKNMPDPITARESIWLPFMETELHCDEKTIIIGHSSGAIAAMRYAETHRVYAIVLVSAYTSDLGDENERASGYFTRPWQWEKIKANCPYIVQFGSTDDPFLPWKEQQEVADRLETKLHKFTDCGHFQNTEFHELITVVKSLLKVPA
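Assay system: recombinant human RBBP9; Reagent: Serine-hydrolase probe FP-Rh, 375 nM pre-mixing; Doses: 7.94 µM single dose, 0.794% DMSO; Incubation: 30 min then 45 min, 25 °C; Detection: fluorescence polarization (mP), excitation 525 nm, emission 598 nm; Evaluation: percent inhibition from mP, scaled between DMSO and no-protein wells.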
PAD4 FP inh: PAD4 (human) enzyme inhibition | Q9UM07 | recombinant PAD4, RCA probe fluorescence polarization | inhibition, % at 6.36 µM | 0.41% of 330,000 active | AID 485272;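 active means percent inhibition above a cutoff equal to the mean of all tested compounds plus 3 SD, cut at about 15% in these data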
PME-1 primary: PME-1 (human) inhibition; Q9Y570; inhibition, % at 5.9 µM; 0.53% of 320,000 active; recombinant PME-1, FP-Rh probe fluorescence polarization; AID 2130;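 active means inhibition above the campaign mean of all compounds plus 3 SD, cut at about 26% in these data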;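 further: competitive labeling of PME-1 active site by serine hydrolase directed probe; inhibitors block probe labeling so polarization falls and inhibition rises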
GSTO1 inh: blocks human GSTO1 in RBBP9 counter-screen. recombinant GSTO1, activity-based probe fluorescence polarization. inhibition, % at 5.96 µM. 1.1% of 300,000 active. AID 1974;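 active means inhibition above the campaign mean inhibition plus 3 SD, cut at about 35% in these data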
RBBP9 inh conf: confirmation of human RBBP9 inhibitors; inhibition, % at 7.94 µM; 36% of 410 active; shares compounds with RBBP9 inhibitor; recombinant RBBP9, FP-Rh probe fluorescence polarization;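 active means inhibition above the hit cutoff derived for the primary screen, cut at about 15% in these data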
Fam108b inh conf: confirmation of mouse Fam108b serine hydrolase inhibitors; shares compounds with Fam108B inh; recombinant Fam108b, FP-Rh probe fluorescence polarization; inhibition, % at 9.51 µM; 44% of 930 active; AID 1978;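 active means inhibition above a limit from the primary screen, the mean over all compounds plus 3 SD, cut at about 19% in these data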;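 further: inhibitors free the probe so polarization falls as inhibition rises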
Hits are given with their value; 0 = inactive; - = no result given.

SMILES	PRMT1 inh	Fam108B inh	RBBP9 inhibitor	PAD4 FP inh	PME-1 primary	GSTO1 inh	RBBP9 inh conf	others
COc1ccccc1N1C(=O)C2CC(C)=C(C)CC2C1=O (centres undefined)	0	0	0	0	0	0	-
O=C(c1ccccc1F)N1CCN(c2ccc([N+](=O)[O-])cc2-n2cccc2)CC1	0	0	15.9	0	0	0	0
CCCCC1=CC2=CC(=O)C(C)(OC(=O)c3cnc4ccccc4n3)C(=O)C2=CO1 (centres undefined)	-	19	-	31	31	0	-
COc1ccc(C(=O)Nc2ccc(Cn3ccnc3)cc2)cc1OC	0	0	-	0	0	0	-
O=[N+]([O-])c1ccc(Nc2c3ccccc3nc3ccccc23)cc1	0	-	15.6	-	-	-	0
Oc1ccc(Nc2nc3ccccc3nc2Nc2ccc(O)cc2)cc1	-	44.7	20.9	0	33.0	0	36.8	Fam108b inh conf=0
Cc1cccc(OCCn2cc(/C=N/NC(=O)c3ccncc3)c3ccccc32)c1	0	30	0	0	27	0	-	Fam108b inh conf=0
COc1cc(C(CC(=O)N2CCN(c3ccccc3)CC2)c2c(OC)cc(OC)c3ccc(=O)oc23)cc(OC)c1OC (centres undefined)	0	0	-	0	0	0	-
COc1cc2cc(C(=O)N/N=C/c3ccccc3Cl)[nH]c2cc1OC	0	32.3	-	0	0	0	-	Fam108b inh conf=29.9
N#Cc1ccc(NC(=O)NN2CCCCCC2)cc1	0	-	-	-	-	-	-
C#CC(c1ccccc1)(c1ccccc1)n1ccnc1	0	-	-	-	-	-	-
O=C(O)/C=C/C(=O)NC1CCC(CC2CCC(NC(=O)/C=C/C(=O)O)CC2)CC1 (centres undefined)	0	0	20.6	0	0	0	0
Cc1ccc(C(=O)N/C(=C\c2ccc(-c3ccc(Br)cc3)o2)C(=O)NC2CCS(=O)(=O)C2)cc1 (centres undefined)	0	0	0	0	0	0	-
Cc1nc2ncccn2c1-c1csc(Nc2ccc(N(C)C)cc2)n1	0	-	24.4	-	-	-	21.3
CCCCSc1cnn(-c2ccccc2)c(=O)c1SCCCC	0	0	15.6	0	0	0	0
O=C(O)c1cccc(NS(=O)(=O)c2ccc3c(c2)C(=O)c2ccccc2C3=O)c1	0	0	0	0	0	0	-
CN(C)S(=O)(=O)c1ccc(NC(=O)CSc2ncnc3ccccc23)cc1	0	0	0	0	0	0	-
CNS(=O)(=O)c1ccc2ccccc2c1	0	0	19.4	0	0	0	0
CN=c1scc(-c2ccccc2F)n1/N=C/c1ccc(O)c(O)c1O	0	-	32.7	-	-	-	59.5
Nc1nc2ccccc2n1/N=C/c1ccc(Br)cc1	0	29	0	0	0	0	-	Fam108b inh conf=35
COC(=O)CC(=O)CSc1nc2c(cc1C#N)CCC2	0	0	23.9	0	0	0	0
O=C(NCc1ccc2c(c1)OCO2)C1CC(=O)N(c2ccc(F)cc2)C1 (centres undefined)	0	0	16.5	0	0	0	0
O=C(NNC(=S)NC(=O)c1ccc(Br)cc1)c1cccc([N+](=O)[O-])c1	0	0	-	0	0	0	-
CCOc1ccc(N=CNc2ccc(OCC)cc2)cc1	0	0	-	0	0	0	-
CCOc1cc(C(=O)NC(C)C2CCCO2)cc(OCC)c1OCC (centres undefined)	0	0	15.8	0	0	0	0
SMILES	PRMT1 inh	Fam108B inh	RBBP9 inhibitor	PAD4 FP inh	PME-1 primary	GSTO1 inh	RBBP9 inh conf	others
COc1cc(OC)c2cc(C(=O)N/N=C/c3cccc(OC)c3O)[nH]c2c1	0	22.5	15.8	0	43.7	0	32.4	Fam108b inh conf=22.2
CN(CC(=O)N1CCCCCC1)S(=O)(=O)c1ccccc1	0	0	-	0	0	0	-
COc1cccc(C2Oc3ccccc3C3CC(c4cccs4)=NN32)c1 (centres undefined)	0	0	0	0	0	0	-
N=c1oc2cc(O)ccc2cc1C(=O)Nc1ccc(Cl)cc1	0	22	-	0	0	0	-	Fam108b inh conf=0
COc1cc(CN2CCN(c3ccccc3F)CC2)cc(OC)c1O	0	0	15.1	0	0	0	0
CCOC(=O)c1sc2nc(N3CCOCC3)c3c(c2c1N)CCC3	0	0	0	0	0	0	-
CC(=O)OCc1nc2ccccc2s1	0	0	0	0	0	0	-
CC1CCCN(CCCOc2ccc(Cl)cc2Br)C1 (centres undefined)	0	0	0	0	0	0	-
CC(=O)Nc1ccc(OCC(O)CN2C(C)CCCC2C)cc1 (centres undefined)	0	0	0	0	0	0	-
Nc1[nH]n(-c2ccccc2)c(=O)c1N=Nc1ccc2ncsc2c1	23.5	19.9	18.7	0	36.0	0	34.1	Fam108b inh conf=0
CCC/C(=N\NC(=O)c1csc(C)c1C)c1cccs1	0	0	16.2	0	0	0	0
CCOC(=O)C(CCCCCOc1ccc([N+](=O)[O-])cc1)C(=O)OCC	0	0	17.7	0	0	0	0
CCc1ccc(N2CC(C(=O)OC)CC2=O)cc1 (centres undefined)	0	0	0	0	0	0	-
O=C(CCc1nc2ccccc2s1)OCC(=O)c1ccccc1	0	0	0	0	0	0	-
COc1ccc(OC)c(NC(=O)C2CCN(S(=O)(=O)c3c(C)noc3C)CC2)c1	0	0	16.4	0	0	0	0
CN(C)/C=C1\C(=O)N(c2ccc(Cl)c(Cl)c2)CS1(=O)=O	0	0	0	0	0	0	-
CN(C(=O)/C=C/c1ccco1)c1ccccc1C(=O)O	0	0	16.6	0	0	0	0
CCn1cc(CNC(=O)C2CCC(=O)N(Cc3ccccc3F)C2)cn1 (centres undefined)	0	0	-	0	0	0	-
O=C(O)c1cccc(S(=O)(=O)Nc2ccc([N+](=O)[O-])cc2O)c1	0	0	0	0	0	0	-
COC(=O)c1ccc2c(=O)n(CCN3CCOCC3)c(SCC(=O)Nc3ccccc3OC)nc2c1	0	-	-	-	-	-	-
CC(C)C[C@H](N)c1nnc(SCc2ccc(Cl)cc2)o1	0	0	16.0	0	0	0	0
CCn1c(N)c(C(=O)NCc2cccnc2)sc1=S	0	0	0	0	0	0	-
O=Cc1cc(N=Nc2cccc(C(=O)O)c2)ccc1O	0	0	18.2	0	0	0	0
COc1ccc(Cn2c(C)nc3c(c2=O)c2nc4ccccc4nc2n3Cc2ccco2)cc1	39.6	-	-	-	-	-	-
CCOC(=O)C1=C(SCC(=O)Nc2ccccc2)NC(=O)C(C#N)C12CCCCC2 (centres undefined)	0	0	14.6	0	0	0	0
SMILES	PRMT1 inh	Fam108B inh	RBBP9 inhibitor	PAD4 FP inh	PME-1 primary	GSTO1 inh	RBBP9 inh conf	others
Cc1ccc(C2C3CSCC=C3C(C#N)=C(N)C2(C#N)C#N)cc1 (centres undefined)	0	0	0	0	0	0	-
Cc1ccc(N(CC(=O)N/N=C/c2cc(C)n(-c3ccccc3)c2C)S(C)(=O)=O)c(C)c1	0	0	16.6	0	0	0	0
Oc1ccc(Nc2nc(-c3ccc(O)cc3)cs2)cc1	0	0	18.1	0	0	0	14.3
Cc1ccc(NC(=O)CNC(c2ccccc2)c2ccccc2)c(F)c1	0	0	0	0	0	0	-
O=C(Cn1ccc([N+](=O)[O-])n1)N1CCCCCC1	0	0	15.7	0	0	0	0
C=CCn1cc(/C=C2/NC(=O)NC2=O)c2ccccc21	0	0	0	0	0	0	-
